# Measurements as given in ChEMBL document CHEMBL1158053, “Polyoxygenated sterols from the Formosan soft coral Sinularia gibberosa” (J Nat Prod, 2006).
# Activity calls are given as the source filed them. The rule behind the calls is not given here.
# What was measured:
# MCF7 = test: Cytotoxicity against human MCF7 cells by MTT assay; format: functional, cell-based
# Procedure, shortened: (§1)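 ATCC-sourced tumour lines (HepG2, MCF7, MDA-MB-231, A-549) were tested with the MTT colorimetric method.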
# [1] = Cytotoxicity against human Hep G2 cells by MTT assay; format: functional, cell-based; details: HepG2; procedure, shortened: as §1
# A549 = test: Cytotoxicity against human A549 cells by MTT assay; format: functional, cell-based; procedure, shortened: as §1
# MDA-MB-231 = test: Cytotoxicity against human MDA-MB-231 cells by MTT assay; format: functional, cell-based; procedure, shortened: as §1
# RAW264.7 [2] = test: Antiinflammatory activity against LPS-stimulated mouse RAW264.7 cells assessed as inhibition of iNOS expression at 10 uM after 16 hrs by immunoblot analysis relative to control; format: functional; parameters: scale not given: the % may be the effect or the level left
# Procedure, shortened: (§2)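 RAW 264.7 murine macrophages (ATCC TIB-71) grown in DMEM with 10% heat-inactivated FBS, 37 °C, 5% CO2. Cells activated with E. coli LPS (0.01 µg/mL) for 16 h with or without compound. Lysates were loaded at equal protein and analysed by SDS-PAGE and Western blot. Antibodies were anti-iNOS and anti-COX-2 (1:1000, 180 min), with β-actin reprobe as loading control. ECL detection. Intensity expressed relative to LPS-only group (100%); mean ± SD, n = 3.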
# RAW264.7 [3] = test: Cytotoxicity against mouse RAW264.7 cells assessed as decrease in beta-actin at 100 uM by trypan blue staining; format: cell-based; details: raw264.7, 100 µM
# RAW264.7 [4] = test: Cytotoxicity against mouse RAW264.7 cells assessed as cell survival at 10 uM by trypan blue staining; format: cell-based; details: raw264.7, 10 µM
# Procedure, shortened: (§3)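 RAW 264.7 macrophages (DMEM, 10% heat-inactivated FBS, 37 °C, 5% CO2) were exposed to compound at 10 or 100 µM alongside the LPS-activation protocol. Viability was scored by trypan blue staining.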
# RAW264.7 [5] = test: Antiinflammatory activity against LPS-stimulated mouse RAW264.7 cells assessed as inhibition of COX2 expression at 10 uM after 16 hrs by immunoblot analysis relative to control; format: functional; parameters: scale not given: the % may be the effect or the level left; procedure, shortened: as §2
# RAW264.7 [6] = test: Cytotoxicity against mouse RAW264.7 cells assessed as cell loss at 100 uM by trypan blue staining; format: cell-based; details: raw264.7, 100 µM; procedure, shortened: as §3
SMILES,IC50 (MCF7) [µg/mL],IC50 [1] [µg/mL],IC50 (A549) [µg/mL],IC50 (MDA-MB-231) [µg/mL],Activity (RAW264.7 [2]),Activity (RAW264.7 [3]),Activity (RAW264.7 [4]),Activity (RAW264.7 [5]),Activity (RAW264.7 [6]) [%]
C=C(/C=C/[C@@H](C)[C@H]1CC[C@H]2[C@@H]3CC(=O)[C@H]4C[C@@H](O)C[C@H](O)[C@]4(C)[C@H]3CC[C@]12C)C(C)C [GIBBEROKETOSTEROL C],> 30,> 30,> 30,> 30,,,,,
C=C(CC[C@@H](C)[C@H]1CC[C@H]2[C@@H]3CC(=O)[C@]4(O)C[C@@H](O)C[C@H](O)[C@]4(C)[C@H]3CC[C@]12C)C(C)C [GIBBEROKETOSTEROL],14.1,13,14.5,14.4,44.5%,Active,Non-toxic,68.3%,38.4
C=C(CC[C@@H](C)[C@H]1CC[C@H]2[C@@H]3C[C@@H]4O[C@@]45C[C@@H](O)C[C@H](O)[C@]5(C)[C@H]3CC[C@]12C)C(C)C [GIBBEROEPOXYSTEROL],,,15.5,15.9,,,,,
C=C(/C=C/[C@@H](C)[C@H]1CC[C@H]2[C@@H]3CC(=O)[C@]4(O)C[C@@H](O)C[C@H](O)[C@]4(C)[C@H]3CC[C@]12C)C(C)C [GIBBEROKETOSTEROL B],> 30,> 30,> 30,> 30,inactive,,Non-toxic,inactive,
